ChEMBL document CHEMBL5058577, “EUbOPEN Chemogenomics Library 2 (Multiplex)” (2022)

Tested on: Fibroblast
Experiment: Multiplex assay against human fibroblast
Format: toxicity, cell-based
In short: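 Phenotypes for tubulin, mitochondrial mass and membrane permeability are expressed as per cents of healthy-nucleus cells. Cells were stained live at seeding with Hoechst33342, BioTracker Green Microtubule Cytoskeleton Dye, MitoTracker Red and Annexin V Alexa Fluor 680, then imaged after compound addition on a CQ1 microscope at 37°C and 5% CO2. Machine-learning gating in CellPathfinder separated Hoechst high-intensity objects from normal cells, divided normal cells by nuclear state (healthy, pyknosed, fragmented) and divided pyknosed cells into mitotic or apoptotic.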

[1] = 12 h, 1 µM, compound concentration 1 uM, replicate 1
[2] = 12 h, 1 µM, compound concentration 1 uM, replicate 2
[3] = 12 h, 10 µM, compound concentration 10 uM, replicate 1
[4] = 12 h, 10 µM, compound concentration 10 uM, replicate 2
[5] = 24 h, 1 µM, compound concentration 1 uM, replicate 1
[6] = 24 h, 1 µM, compound concentration 1 uM, replicate 2
[7] = 24 h, 10 µM, compound concentration 10 uM, replicate 1
[8] = 24 h, 10 µM, compound concentration 10 uM, replicate 2
[9] = 48 h, 1 µM, compound concentration 1 uM, replicate 1
[10] = 48 h, 1 µM, compound concentration 1 uM, replicate 2
[11] = 48 h, 10 µM, compound concentration 10 uM, replicate 1
[12] = 48 h, 10 µM, compound concentration 10 uM, replicate 2

CC(C)C[C@H](CO)Nc1nc(S[C@@H](C)c2ccccc2)nc2nc(N)sc12 [AZD-8797]
Population Apoptotic (%) [1]: 25% | Population Fragmented Nuclei (%) [1]: 23% | Population Healthy Nuclei (%) [1]: 62% | Population Hoechst High Intensity Objects (%) [1]: 1% | Population Membrane Permeable-Phenotype (%) [1]: 3% | Population Mitochondria Different-Phenotype (%) [1]: 3% | Population Mitotic Cells (%) [1]: 75% | Population Normal (%) [1]: 98% | Population Pyknosed Nuclei (%) [1]: 13% | Population Tubulin-Different-Phenotype (%) [1]: 23% | Total Cell Count [1]: 146 | Population Apoptotic (%) [2]: 31% | Population Fragmented Nuclei (%) [2]: 22% | Population Healthy Nuclei (%) [2]: 55% | Population Hoechst High Intensity Objects (%) [2]: 4% | Population Membrane Permeable-Phenotype (%) [2]: 16% | Population Mitochondria Different-Phenotype (%) [2]: 6% | Population Mitotic Cells (%) [2]: 68% | Population Normal (%) [2]: 95% | Population Pyknosed Nuclei (%) [2]: 21% | Population Tubulin-Different-Phenotype (%) [2]: 46% | Total Cell Count [2]: 92 | Population Apoptotic (%) [3]: 38% | Population Fragmented Nuclei (%) [3]: 18% | Population Healthy Nuclei (%) [3]: 64% | Population Hoechst High Intensity Objects (%) [3]: 3% | Population Membrane Permeable-Phenotype (%) [3]: 0% | Population Mitochondria Different-Phenotype (%) [3]: 6% | Population Mitotic Cells (%) [3]: 61% | Population Normal (%) [3]: 96% | Population Pyknosed Nuclei (%) [3]: 17% | Population Tubulin-Different-Phenotype (%) [3]: 46% | Total Cell Count [3]: 156 | Population Apoptotic (%) [4]: 36% | Population Fragmented Nuclei (%) [4]: 36% | Population Healthy Nuclei (%) [4]: 41% | Population Hoechst High Intensity Objects (%) [4]: 5% | Population Membrane Permeable-Phenotype (%) [4]: 10% | Population Mitochondria Different-Phenotype (%) [4]: 27% | Population Mitotic Cells (%) [4]: 64% | Population Normal (%) [4]: 94% | Population Pyknosed Nuclei (%) [4]: 21% | Population Tubulin-Different-Phenotype (%) [4]: 66% | Total Cell Count [4]: 122 | Population Apoptotic (%) [5]: 44% | Population Fragmented Nuclei (%) [5]: 15% | Population Healthy Nuclei (%) [5]: 69% | Population Hoechst High Intensity Objects (%) [5]: 1% | Population Membrane Permeable-Phenotype (%) [5]: 1% | Population Mitochondria Different-Phenotype (%) [5]: 1% | Population Mitotic Cells (%) [5]: 55% | Population Normal (%) [5]: 98% | Population Pyknosed Nuclei (%) [5]: 14% | Population Tubulin-Different-Phenotype (%) [5]: 24% | Total Cell Count [5]: 124 | Population Apoptotic (%) [6]: 31% | Population Fragmented Nuclei (%) [6]: 29% | Population Healthy Nuclei (%) [6]: 54% | Population Hoechst High Intensity Objects (%) [6]: 0% | Population Membrane Permeable-Phenotype (%) [6]: 17% | Population Mitochondria Different-Phenotype (%) [6]: 3% | Population Mitotic Cells (%) [6]: 68% | Population Normal (%) [6]: 99% | Population Pyknosed Nuclei (%) [6]: 15% | Population Tubulin-Different-Phenotype (%) [6]: 46% | Total Cell Count [6]: 103 | Population Apoptotic (%) [7]: 57% | Population Fragmented Nuclei (%) [7]: 21% | Population Healthy Nuclei (%) [7]: 66% | Population Hoechst High Intensity Objects (%) [7]: 1% | Population Membrane Permeable-Phenotype (%) [7]: 0% | Population Mitochondria Different-Phenotype (%) [7]: 15% | Population Mitotic Cells (%) [7]: 42% | Population Normal (%) [7]: 98% | Population Pyknosed Nuclei (%) [7]: 12% | Population Tubulin-Different-Phenotype (%) [7]: 38% | Total Cell Count [7]: 168 | Population Apoptotic (%) [8]: 33% | Population Fragmented Nuclei (%) [8]: 42% | Population Healthy Nuclei (%) [8]: 38% | Population Hoechst High Intensity Objects (%) [8]: 2% | Population Membrane Permeable-Phenotype (%) [8]: 8% | Population Mitochondria Different-Phenotype (%) [8]: 25% | Population Mitotic Cells (%) [8]: 66% | Population Normal (%) [8]: 97% | Population Pyknosed Nuclei (%) [8]: 19% | Population Tubulin-Different-Phenotype (%) [8]: 85% | Total Cell Count [8]: 126 | Population Apoptotic (%) [9]: 50% | Population Fragmented Nuclei (%) [9]: 25% | Population Healthy Nuclei (%) [9]: 60% | Population Hoechst High Intensity Objects (%) [9]: 1% | Population Membrane Permeable-Phenotype (%) [9]: 1% | Population Mitochondria Different-Phenotype (%) [9]: 1% | Population Mitotic Cells (%) [9]: 50% | Population Normal (%) [9]: 98% | Population Pyknosed Nuclei (%) [9]: 13% | Population Tubulin-Different-Phenotype (%) [9]: 11% | Total Cell Count [9]: 135 | Population Apoptotic (%) [10]: 47% | Population Fragmented Nuclei (%) [10]: 30% | Population Healthy Nuclei (%) [10]: 48% | Population Hoechst High Intensity Objects (%) [10]: 4% | Population Membrane Permeable-Phenotype (%) [10]: 4% | Population Mitochondria Different-Phenotype (%) [10]: 4% | Population Mitotic Cells (%) [10]: 52% | Population Normal (%) [10]: 95% | Population Pyknosed Nuclei (%) [10]: 20% | Population Tubulin-Different-Phenotype (%) [10]: 54% | Total Cell Count [10]: 95 | Population Apoptotic (%) [11]: 60% | Population Fragmented Nuclei (%) [11]: 25% | Population Healthy Nuclei (%) [11]: 65% | Population Hoechst High Intensity Objects (%) [11]: 2% | Population Membrane Permeable-Phenotype (%) [11]: 0% | Population Mitochondria Different-Phenotype (%) [11]: 13% | Population Mitotic Cells (%) [11]: 40% | Population Normal (%) [11]: 97% | Population Pyknosed Nuclei (%) [11]: 9% | Population Tubulin-Different-Phenotype (%) [11]: 35% | Total Cell Count [11]: 168 | Population Apoptotic (%) [12]: 35% | Population Fragmented Nuclei (%) [12]: 45% | Population Healthy Nuclei (%) [12]: 40% | Population Hoechst High Intensity Objects (%) [12]: 1% | Population Membrane Permeable-Phenotype (%) [12]: 12% | Population Mitochondria Different-Phenotype (%) [12]: 18% | Population Mitotic Cells (%) [12]: 64% | Population Normal (%) [12]: 98% | Population Pyknosed Nuclei (%) [12]: 14% | Population Tubulin-Different-Phenotype (%) [12]: 89% | Total Cell Count [12]: 121
